This is an account of results in ChEMBL document CHEMBL4038263, “Flavonoids from Erythrina schliebenii” (J Nat Prod, 2017).

Experiment [1] deals with MDA-MB-231. In words: Cytotoxicity against human MDA-MB-231 cells. Format: functional, cell-based.
Experiment [2] concerns Mycobacterium tuberculosis. In words: Antimycobacterial activity against Mycobacterium tuberculosis H37Rv. Format: functional. A digest of the protocol:
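Read-out is the minimum inhibitory concentration (MIC). Crude extracts are expressed in μg mL−1 and isolated constituents in μM. Isonicotinylhydrazine and rifampicin served as reference controls.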

As a reminder, the EC50 is the midpoint of the concentration-response curve. Higher therefore signals lower potency in that assay. By MIC is commonly meant the lowest concentration found to suppress growth. The low end stands for inhibition by little substance, the high end for a need for much substance.

Converted amounts (≈) assume the structure as drawn.

In experiment [1], `COc1ccc(-c2coc3cc(O)cc(O)c3c2=O)cc1OC` came in with an EC50 of 31.8 µM. The molecule further registered an MIC in experiment [2] of 102 µM (≈ 32 µg/mL).

Turning to `COc1ccc(/C=C/C(=O)c2c(O)cc(OC)c(OC)c2OC)cc1`, the EC50 in experiment [1] turned out to be 291 µM. In experiment [2], this molecule had an MIC of 92.9 µM (≈ 32 µg/mL).

For the molecule `COc1ccc(-c2coc3cc(O)cc(O)c3c2=O)cc1CC=C(C)C`, the midpoint of the response in experiment [1], the EC50, lay at 27.9 µM. The same molecule displayed an MIC in experiment [2] of 36.9 µM (≈ 13 µg/mL).

As for `COc1cc(-c2coc3cc(O)cc(O)c3c2=O)cc(OC)c1OC`, the concentration giving a half-maximal response (EC50) in experiment [1] came to 29 µM. For the same molecule, the MIC in experiment [2] amounted to 93 µM (≈ 32 µg/mL).

`COc1ccc([C@@H]2CC(=O)c3c(cc(OC)c(OC)c3OC)O2)cc1` displayed an EC50 in experiment [1] of 291 µM. Further, the MIC in experiment [2] was 92.9 µM (≈ 32 µg/mL).

Turning to `COc1cc(OC)c([C@@H]2COc3cc4c(c(O)c3C2=O)C=CC(C)(C)O4)cc1OC`, the midpoint of the response in experiment [1], the EC50, lay at 58 µM. Besides, in experiment [2], 67.6 µM (≈ 27.9 µg/mL) was the least that counted as inhibitory (MIC).

`COc1c(O)cc(-c2coc3cc(O)cc(O)c3c2=O)cc1CC=C(C)C` returned an EC50 in experiment [1] of 77 µM. In addition, the MIC in experiment [2] was determined as 86.9 µM (≈ 32 µg/mL).

`COc1cc(-c2coc3cc(O)cc(O)c3c2=O)cc(CC=C(C)C)c1OC`: the response in experiment [1] was half-maximal at 49.4 µM (EC50). Moreover, the lowest concentration to inhibit growth in experiment [2] (MIC) was 77.2 µM (≈ 29.5 µg/mL).

As for `C=C(C)/C=C/c1cc(-c2coc3cc(O)cc(O)c3c2=O)cc(O)c1OC`, in experiment [1], a half-maximal response (EC50) required 13 µM. The molecule further came in with an MIC in experiment [2] of 87.4 µM (≈ 32 µg/mL).

In the case of `COc1cc(OC)c(C2COc3cc(O)cc(O)c3C2=O)cc1OC` (stereo not given), the EC50 in experiment [1] came out at 275 µM. This molecule came in with an MIC in experiment [2] of 92.5 µM (≈ 32 µg/mL).

In turn, `COc1cc2c(cc1CC=C(C)C)[C@@H]1Oc3cc(O)ccc3[C@@H]1CO2` registered an MIC in experiment [2] of 90.8 µM (≈ 30.7 µg/mL). In other words, the double-digit micromolar range.

For `CC1(C)C=Cc2c(cc3occ(-c4ccc(O)cc4O)c(=O)c3c2O)O1`, in experiment [1], the response was half-maximal at 16.9 µM (EC50). The molecule also yielded an MIC in experiment [2] of 90.9 µM (≈ 32 µg/mL).

In turn, `COc1c(CC=C(C)C)cc([C@@H]2CC(=O)c3c(O)cc(O)cc3O2)cc1CC=C(C)C` returned an EC50 in experiment [1] of 21.6 µM. For the same molecule, the MIC in experiment [2] turned out to be 49.5 µM (≈ 20.9 µg/mL).

Consider `COc1ccc(-c2cc(=O)c3c(OC)c(OC)c(OC)cc3o2)cc1`, for which the response in experiment [1] was half-maximal at 292 µM (EC50). The same molecule came in with a minimum inhibitory concentration (MIC) in experiment [2] of 93.5 µM (≈ 32 µg/mL).

On to `CC(C)=CCc1cc([C@@H]2CC(=O)c3c(O)cc(O)cc3O2)cc(CC=C(C)C)c1O` [ABYSSINONE V], for which inhibition of growth in experiment [2] (MIC) required 78.3 µM (≈ 32 µg/mL).

For `COc1ccc([C@@H]2CC(=O)c3c(cc(OC)c(O)c3OC)O2)cc1` [HAMILTONE A], in experiment [1], the EC50 stood at 201 µM. The MIC in experiment [2] worked out at 96.9 µM (≈ 32 µg/mL).

As for `NNC(=O)c1ccncc1` [ISONIAZID], in experiment [2], 0.3 µM (≈ 0.0411 µg/mL) was the least that counted as inhibitory (MIC).

`C=C(C)[C@@H]1CC[C@]2(C)CC[C@]3(C)[C@H](CC[C@@H]4[C@@]5(C)CC[C@H](O)C(C)(C)[C@@H]5CC[C@]43C)[C@@H]12` [LUPEOL]: in experiment [1], the midpoint of the response, the EC50, lay at 209 µM.

Regarding `CO[C@H]1/C=C/O[C@@]2(C)Oc3c(C)c(O)c4c(O)c(c(/C=N/N5CCN(C)CC5)c(O)c4c3C2=O)NC(=O)/C(C)=C\C=C\[C@H](C)[C@H](O)[C@@H](C)[C@@H](O)[C@@H](C)[C@H](OC(C)=O)[C@@H]1C` [RIFAMPIN], the MIC in experiment [2] was 0.09 µM (≈ 0.0741 µg/mL).

Take `COc1ccc(-c2cc(=O)c3c(OC)c(OC)c(OC)cc3o2)cc1OC` [SINENSETIN]: in experiment [1], the midpoint of the response, the EC50, lay at 269 µM. The same molecule yielded an MIC in experiment [2] of 85.9 µM (≈ 32 µg/mL).
